Reference: ChEMBL document CHEMBL2169868, “Flavone-based novel antidiabetic and antidyslipidemic agents” (J Med Chem, 2012)

Experiments:
Mus musculus [1] = assay: Antidiabetic activity in diabetic C57BL/KsJ db/db mouse model assessed as improvement in glucose tolerance in hyperglycemia at 10 mg/kg, po measured 2 hrs post dose; assay type: functional
Syrian golden hamster [2] = assay: Antidyslipidemic activity in high fructose and high-fat diet fed dyslipidemic Syrian golden hamster model assessed as reduction in cholesterol level at 10 to 100 mg/kg/day for 7 days; assay type: functional, organism-based; conditions: Mesocricetus auratus
Summary of the method: (§1)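 Syrian golden hamsters fed high-fructose high-fat diet; oral dosing in 1% gum acacia at 10, 30, 100 mg/kg (or 25 mg/kg) for 7 days, sham control given vehicle; plasma TG, cholesterol, LDL-C, HDL-C, glycerol and NEFA (kits), lipoprotein lipase activity and body weight; % change versus HFD control, six hamsters per group.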

Syrian golden hamster [3] = assay: Antidyslipidemic activity in high fructose and high-fat diet fed dyslipidemic Syrian golden hamster model assessed as increase in lipoprotein lipase level at 30 mg/kg/day, po for 7 day, po; assay type: functional, Mesocricetus auratus; summary of the method: as §1
Rattus norvegicus = assay: Volume of distribution in Sprague-Dawley rat at 25 mg/kg, po by LC-MS/MS method; assay type: ADME, organism-based; design: dose 25 mg/kg, route oral; conditions: in vivo
Summary of the method: (§2)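 Male Sprague−Dawley rats given a single 25 mg/kg oral dose (aqueous 0.5% methyl cellulose suspension for one compound). Blood drawn from 0.08 to 48 h. LC-MS/MS, linear range 0.78−400 ng/mL.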

Syrian golden hamster [4] = assay: Antidyslipidemic activity in high fructose and high-fat diet fed dyslipidemic Syrian golden hamster model assessed as reduction in NEFA level at 30 mg/kg/day, po for 7 day, po; assay type: functional, Mesocricetus auratus; design: scale not given: the % may be the effect or the level left; summary of the method: as §1
Syrian golden hamster [5] = assay: Antidyslipidemic activity in high fructose and high-fat diet fed dyslipidemic Syrian golden hamster model assessed as reduction in triglyceride level at 10 to 100 mg/kg/day for 7 days; assay type: functional, organism-based; conditions: Mesocricetus auratus; summary of the method: as §1
Syrian golden hamster [6] = assay: Antidyslipidemic activity in high fructose and high-fat diet fed dyslipidemic Syrian golden hamster model assessed as reduction in cholesterol level at 10 mg/kg/day, po for 7 day, po; assay type: functional, Mesocricetus auratus; design: scale not given: the % may be the effect or the level left; summary of the method: as §1
Mus musculus [7] = assay: Antidiabetic activity in diabetic C57BL/KsJ db/db mouse model assessed as reduction in postprandial glucose level in hyperglycemia at 1 mg/kg, po measured 2 hrs post dose; assay type: functional; design: scale not given: the % may be the effect or the level left
Summary of the method: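 db/db mice (C57BL/KsJ, 12−18 weeks, 40−50 g; selected by glucose 200−350 mg/dL) dosed orally daily for 10 consecutive days at 1, 3, 10, 25 or 50 mg/kg; postprandial blood glucose profile recorded on day 6 with food access interrupted; mean % change versus vehicle in 5 animals per group; Student t test.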

Syrian golden hamster [8] = assay: Reduction in body weight in high fructose and high-fat diet fed dyslipidemic Syrian golden hamster model at 100 mg/kg/day, po for 7 days; assay type: functional, Mesocricetus auratus; design: scale not given: the % may be the effect or the level left
Summary of the method: (§3)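 HFD-fed Syrian golden hamsters, six per group, fed a high-fructose diet. Oral dosing in 1% gum acacia for 7 days. Sham group received vehicle. Plasma TG was measured and body weight tracked. Results given as % change versus HFD control.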

Syrian golden hamster [9] = assay: Antidyslipidemic activity in high fructose and high-fat diet fed dyslipidemic Syrian golden hamster model assessed as reduction in triglyceride level at 25 mg/kg/day for 7 days; assay type: functional, Mesocricetus auratus; design: scale not given: the % may be the effect or the level left; summary of the method: as §3
Syrian golden hamster [10] = assay: Antidyslipidemic activity in high fructose and high-fat diet fed dyslipidemic Syrian golden hamster model assessed as reduction in cholesterol level at 30 mg/kg/day, po for 7 day, po; assay type: functional, Mesocricetus auratus; design: scale not given: the % may be the effect or the level left
[11] = Elimination half life in Sprague-Dawley rat at 2.5 mg/kg, iv by LC-MS/MS method; assay type: ADME, organism-based; design: dose 2.5 mg/kg, route intravenous; conditions: in vivo, read-out: beta t1/2 (converted)
Summary of the method: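 Male Sprague−Dawley rats given a single 2.5 mg/kg iv dose; one formulation was DMF/PG/water (2:4:4), 0.2 μ filtered. Blood drawn from 0.08 to 48 h. Plasma assayed by LC-MS/MS with linear range 0.78−400 ng/mL.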

Syrian golden hamster [12] = assay: Antidyslipidemic activity in high fructose and high-fat diet fed dyslipidemic Syrian golden hamster model assessed as reduction in LDL-cholesterol level at 25 mg/kg/day for 7 days; assay type: functional, Mesocricetus auratus; design: scale not given: the % may be the effect or the level left; summary of the method: as §1
Syrian golden hamster [13] = assay: Antidyslipidemic activity in high fructose and high-fat diet fed dyslipidemic Syrian golden hamster model assessed as increase in HDL-cholesterol level at 25 mg/kg/day for 7 days; assay type: functional, Mesocricetus auratus
[14] = Tmax in Sprague-Dawley rat at 25 mg/kg, po by LC-MS/MS method; assay type: ADME, organism-based; design: dose 25 mg/kg, route oral; conditions: in vivo; summary of the method: as §2
Syrian golden hamster [15] = assay: Antidyslipidemic activity in high fructose and high-fat diet fed dyslipidemic Syrian golden hamster model assessed as increase in HDL-cholesterol level at 10 to 100 mg/kg/day for 7 days; assay type: functional, organism-based; conditions: Mesocricetus auratus; summary of the method: as §1
Mus musculus [16] = assay: Antidyslipidemic activity in diabetic C57BL/KsJ db/db mouse model assessed as reduction in plasma triglyceride level at 25 mg/kg, po qd for 10 days; assay type: functional; design: scale not given: the % may be the effect or the level left
Summary of the method: (§4)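 db/db mice (blood glucose 200−350, TG 170−250, cholesterol 170−250, HDL-C 32−40 mg/dL) dosed orally at 25 mg/kg daily for 10 days; retro-orbital blood taken on day 11 for plasma TG, cholesterol and HDL-C (and HDL-C/CHOL ratio); mean % change versus vehicle control, 5 mice per group; Student t test.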

Mus musculus [17] = assay: Antidyslipidemic activity in diabetic C57BL/KsJ db/db mouse model assessed as increase in plasma HDL-C/cholesterol ratio at 25 mg/kg, po qd for 10 days; assay type: functional; summary of the method: as §4
Syrian golden hamster [18] = assay: Antidyslipidemic activity in high fructose and high-fat diet fed dyslipidemic Syrian golden hamster model assessed as reduction in glycerol level at 10 mg/kg/day, po for 7 day, po; assay type: functional, Mesocricetus auratus; design: scale not given: the % may be the effect or the level left; summary of the method: as §1
Mus musculus [19] = assay: Antihyperglycemic activity in diabetic C57BL/KsJ db/db mouse model assessed as reduction in plasma insulin level in hyperglycemia at 25 mg/kg, po qd for 10 days; assay type: functional; design: scale not given: the % may be the effect or the level left
Summary of the method: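 db/db mice dosed orally every day for 10 days. On day 11, retro-orbital blood was drawn and plasma insulin measured. Mean % change versus vehicle-treated control, 5 mice per group; Student t test.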

[20] = Mean residence time in Sprague-Dawley rat at 25 mg/kg, po by LC-MS/MS method; assay type: ADME, organism-based; design: dose 25 mg/kg, route oral; conditions: in vivo; summary of the method: as §2
Syrian golden hamster [21] = assay: Antidyslipidemic activity in high fructose and high-fat diet fed dyslipidemic Syrian golden hamster model assessed as increase in lipoprotein lipase level at 100 mg/kg/day, po for 7 days; assay type: functional, Mesocricetus auratus; summary of the method: as §1
Mus musculus [22] = assay: Reduction in body weight in diabetic C57BL/KsJ db/db mouse model in hyperglycemia at 25 mg/kg, po qd for 10 days relative to untreated control; assay type: functional; design: scale not given: the % may be the effect or the level left
Summary of the method: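 db/db mice (C57BL/KsJ, 12−18 weeks, 40−50 g, glucose 200−350 mg/dL), housed at 23 ± 2.0 °C on a 12 h light cycle. Oral dosing daily for 10 days. Blood glucose checked each morning through day 9. Body weight recorded daily from day 1 to day 10. Mean % change versus vehicle, 5 mice per group; Student t test.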

Syrian golden hamster [23] = assay: Antidyslipidemic activity in high fructose and high-fat diet fed dyslipidemic Syrian golden hamster model assessed as reduction in NEFA level at 10 mg/kg/day, po for 7 day, po; assay type: functional, Mesocricetus auratus; design: scale not given: the % may be the effect or the level left; summary of the method: as §1
Syrian golden hamster [24] = assay: Antidyslipidemic activity in high fructose and high-fat diet fed dyslipidemic Syrian golden hamster model assessed as reduction in NEFA level at 100 mg/kg/day, po for 7 days; assay type: functional, Mesocricetus auratus; design: scale not given: the % may be the effect or the level left; summary of the method: as §1

For CC(C)(C)NC[C@H](O)COc1ccc2c(=O)cc(-c3cc(OCc4ccccc4)cc(OCc4ccccc4)c3)oc2c1, the Activity (Mus musculus [1]) was 39.9%, the Activity (Syrian golden hamster [2]) was “Dose-dependent effect” and the Activity (Syrian golden hamster [3]) was 31.2%. The Vd (Rattus norvegicus) was 107.41 L/kg, the Activity (Syrian golden hamster [4]) was 26.3% and the Activity (Syrian golden hamster [5]) was “Dose-dependent effect”. For the same compound, the Activity (Syrian golden hamster [6]) was 13.8%, the Activity (Mus musculus [7]) was 14.8% and the Activity (Syrian golden hamster [8]) was 12.5%. The Activity (Syrian golden hamster [9]) was 34.7%, the Activity (Syrian golden hamster [10]) was 27.2% and the half-life [11] was 10.1 h. For the same compound, the Activity (Syrian golden hamster [12]) was 30.1%, the Activity (Syrian golden hamster [13]) was 20.5% and the Tmax [14] was 8 h. For the same compound, the Activity (Syrian golden hamster [15]) was “Dose-dependent effect”, the Activity (Mus musculus [16]) was 27.4% and the “Percent increase in HDL-C/cholesterol ratio vs vehicle” value (Mus musculus [17]) was 92.5. The Activity (Syrian golden hamster [18]) was 14.4%, the Activity (Mus musculus [19]) was 53.4% and the MRT [20] was 30.3 h. It also gave an Activity (Syrian golden hamster [21]) of 69.7%, an Activity (Mus musculus [22]) of 28.2% and an Activity (Syrian golden hamster [23]) of 13.1%. It also gave an Activity (Syrian golden hamster [24]) of 59.1%.
